# In article PMC6844228 (International Journal of Nanomedicine, 2019):
# Legend:
# [1] = tested on: human hepatocellular liver carcinoma HepG2 cells; test: Cell Counting Kit-8 cytotoxicity assay, HepG2; type: cell-based; conditions: HepG2, 48 h
# Procedure, shortened: (§1)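 Cells were seeded at 5×10^3 per well in DMEM with 10% FBS, 100 μg/mL streptomycin and 100 IU/mL penicillin, then held 24 h at 37°C under 5% CO2. Medium was replaced with test compound at CA4-equivalent concentrations of 0.0025, 0.025, 0.25, 2.5, 25, 125 and 250 μM for 48 h. Then 10% CCK-8 was added for 1.5 h at 37°C and A450 read. Viability was calculated against control and blank wells, and IC50 derived.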
# mouse sarcoma S180 cells = test: Cell Counting Kit-8 cytotoxicity assay, S180; type: cell-based; conditions: S-180, 48 h
# Procedure, shortened: as §1
# [2] = tested on: human breast adenocarcinoma MCF-7 cells; test: Cell Counting Kit-8 cytotoxicity assay, MCF-7; type: cell-based; conditions: MCF7, 48 h
# Procedure, shortened: as §1
# [3] = In vivo biodistribution in S180 tumor-bearing mice; conditions: iv, drug-equivalent doses of 28 mg/kg CA4P, heart, kidney, liver, spleen, lung
# [4] = In vivo pharmacokinetics after tail vein injection; conditions: 2 h following injection, SD rats
# Procedure, shortened: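 Male rats (180–200 g) were fasted 12 h, then dosed into the tail vein at drug-equivalent 28 mg/kg of phosphate prodrug. Orbital-vein blood was taken at 2, 5, 10, 15, 20, 30 and 45 min and at 1, 1.5, 2, 4, 6 and 10 h, into heparinized vials. Plasma was separated (4,000 rpm, 10 min), stored at −20°C, and prodrug and released parent drug were quantified by HPLC. n=6, mean ± SD.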
Detection of prodrug in plasma [4],SMILES,IC50 [1] [nM],IC50 (mouse sarcoma S180 cells) [nM],IC50 [2] [nM],Tissue detection of prodrug [3]
,"COc1ccc(/C=C\c2cc(OC)c(OC)c(OC)c2)cc1O [CA4, combretastatin A4]",64 ± 6,< 1,4 ± 2,
could not be detected,"COc1ccc(/C=C\c2cc(OC)c(OC)c(OC)c2)cc1OP(=O)(O)O [CA4P, combretastatin A4 phosphate]",179 ± 53,< 1,50 ± 8,"could be detected in the heart, liver, spleen, lung, kidney, and tumor"
